The source of these data is ChEMBL document CHEMBL1135165, “Pyrrolidine-5,5-trans-lactams as novel mechanism-based inhibitors of human cytomegalovirus protease. Part 3: potency and plasma stability” (Bioorg Med Chem Lett, 2002).

Data set [1] has as its target T1, Capsid scaffolding protein (Human cytomegalovirus (strain AD169) (HHV-5) (Human herpesvirus 5), UniProt P16753).
T1 sequence (P16753 whole entry): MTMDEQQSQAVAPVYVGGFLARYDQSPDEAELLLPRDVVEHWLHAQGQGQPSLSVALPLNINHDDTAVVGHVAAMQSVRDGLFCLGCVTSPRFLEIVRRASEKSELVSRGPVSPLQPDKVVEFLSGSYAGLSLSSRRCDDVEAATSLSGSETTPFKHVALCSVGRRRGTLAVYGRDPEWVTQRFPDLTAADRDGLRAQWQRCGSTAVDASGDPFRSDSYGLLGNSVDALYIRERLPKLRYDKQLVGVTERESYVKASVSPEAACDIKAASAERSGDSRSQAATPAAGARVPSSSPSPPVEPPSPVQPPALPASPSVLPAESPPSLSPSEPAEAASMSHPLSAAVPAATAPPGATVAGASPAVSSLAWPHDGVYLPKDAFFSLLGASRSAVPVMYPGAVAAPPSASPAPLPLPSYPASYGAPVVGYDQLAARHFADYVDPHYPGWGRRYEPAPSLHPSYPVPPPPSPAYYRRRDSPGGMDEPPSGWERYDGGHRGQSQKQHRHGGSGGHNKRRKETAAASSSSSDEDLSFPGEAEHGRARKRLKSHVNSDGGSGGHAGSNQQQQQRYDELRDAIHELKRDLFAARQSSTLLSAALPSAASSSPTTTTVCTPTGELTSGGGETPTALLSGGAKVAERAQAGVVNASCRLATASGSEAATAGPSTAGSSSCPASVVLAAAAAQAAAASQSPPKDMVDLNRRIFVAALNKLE
Put plainly: Tested in vitro for inhibitory activity against Protease. Further details: species or system Human betaherpesvirus 5. In short, it runs like this:
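Human cytomegalovirus protease inhibition was measured in a p-nitroanilide (pNA) chromogenic substrate assay. Values are reported as IC50 in μM, with Ki also given for some compounds.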

Data set [2] in a line: Half life in human plasma was reported. It is filed as ADME, cell-free.

Each structure is given as a SMILES string.

The term IC50 denotes the midpoint of a concentration-inhibition curve. One may read the half-life as how long it takes for the measured level to halve. For `C[C@@H]1C(=O)N(C(=O)NCc2ccccc2)[C@H]2CCN(C(=O)[C@@H]3CCCN3S(=O)(=O)c3cccc4c(N(C)C)cccc34)[C@H]12`, the IC50 in data set [1] is 6.6 µM. The compound further had a half-life in data set [2] greater than 1980 min.

Turning to `C[C@@H]1C(=O)N(c2nccs2)[C@H]2CCN(C(=O)[C@@H]3CCCN3S(=O)(=O)c3cccc4c(N(C)C)cccc34)[C@H]12`, half-maximal inhibition in data set [1] (IC50) was put at 2.1 µM. In data set [2], this compound came in with a half-life greater than 3000 min.

For the compound `C[C@@H]1C(=O)N(C(=O)C2C(C)(C)C2(C)C)[C@H]2CCN(C(=O)OCc3ccccc3)[C@H]12`, the IC50 in data set [1] was greater than 500 µM. Moreover, the half-life in data set [2] was 1980 min.

In data set [1], `CC(=O)N1C(=O)C(C)(C)[C@@H]2[C@@H]1CCN2C(=O)OCc1ccccc1` had an IC50 greater than 500 µM. For the same compound, the half-life in data set [2] is 390 min.

Take `C[C@@H]1C(=O)N(c2ccc([N+](=O)[O-])cc2[N+](=O)[O-])[C@H]2CCN(C(=O)OCc3ccccc3)[C@H]12`: in data set [1], the IC50 was roughly 500 µM. For the same compound, the half-life in data set [2] is greater than 1440 min.

`CC1CC1C(=O)N1C(=O)[C@@H](C)[C@@H]2[C@@H]1CCN2C(=O)OCc1ccccc1` (stereo partly drawn) returned an IC50 in data set [1] of 16 µM. In data set [2], this compound had a half-life of 156 min.

On to `C[C@@H]1C(=O)N(c2ccc([N+](=O)[O-])cc2)[C@H]2CCN(C(=O)[C@@H]3CCCN3S(=O)(=O)c3cccc4c(N(C)C)cccc34)[C@H]12`, for which the midpoint of inhibition in data set [1], the IC50, lay at 41 µM. In other words, the double-digit micromolar range.

`COP(=O)(OC)N1C(=O)[C@@H](C)[C@@H]2[C@@H]1CCN2C(=O)OCc1ccccc1` displayed an IC50 in data set [1] greater than 500 µM. In addition, the half-life in data set [2] is greater than 1440 min.

The compound `C[C@@H]1C(=O)N(C(=O)NCc2ccccc2)[C@H]2CCN(C(=O)OCc3ccccc3)[C@H]12` returned an IC50 in data set [1] of 250 µM. The compound also showed a half-life in data set [2] of 720 min.

`CC(=O)N1C(=O)[C@@H](C)[C@@H]2[C@@H]1CCN2C(=O)OCc1ccccc1` showed a half-life in data set [2] of 54 min.

Turning to `CNC(=O)N1C(=O)[C@@H](C)[C@@H]2[C@@H]1CCN2C(=O)[C@@H]1CCCN1S(=O)(=O)c1cccc2c(N(C)C)cccc12`, the half-maximal inhibitory concentration (IC50) in data set [1] was 22 µM. Further, the half-life in data set [2] was 720 min.

The compound `C[C@@H]1C(=O)N(S(C)(=O)=O)[C@H]2CCN(C(=O)OCc3ccccc3)[C@H]12` registered an IC50 in data set [1] of roughly 500 µM. In data set [2], the half-life is less than 5 min.

In the case of `C[C@@H]1C(=O)N(C(=O)C2CC2)[C@H]2CCN(C(=O)[C@@H]3CCCN3S(=O)(=O)c3cccc4c(N(C)C)cccc34)[C@H]12`, in data set [2], the half-life is 300 min.

Take `C[C@@H]1[C@H](C)[C@@H]1C(=O)N1C(=O)[C@@H](C)[C@@H]2[C@@H]1CCN2C(=O)[C@@H]1CCCN1S(=O)(=O)c1cccc2c(N(C)C)cccc12`: in data set [1], the IC50 was 5.1 µM. In data set [2], this compound showed a half-life of 1200 min.

In the case of `C[C@@H]1C(=O)N(C(=O)C2C(C)(C)C2(C)C)[C@H]2CCN(C(=O)[C@@H]3CCCN3S(=O)(=O)c3cccc4c(N(C)C)cccc34)[C@H]12`, in data set [1], the IC50 was greater than 100 µM. The compound further displayed a half-life in data set [2] greater than 1440 min.

In data set [1], `CC1CC1C(=O)N1C(=O)[C@@H](C)[C@@H]2[C@@H]1CCN2C(=O)[C@@H]1CCCN1S(=O)(=O)c1cccc2c(N(C)C)cccc12` (stereo partly drawn) gave an IC50 of 1.4 µM. In data set [2], this compound gave a half-life of 150 min.

For `C[C@@H]1C(=O)N(c2ccc([N+](=O)[O-])cc2)[C@H]2CCN(C(=O)OCc3ccccc3)[C@H]12`, the IC50 in data set [1] was roughly 500 µM. Also, the half-life in data set [2] was 2400 min.

`C[C@@H]1C(=O)N(c2nccs2)[C@H]2CCN(C(=O)OCc3ccccc3)[C@H]12` displayed an IC50 in data set [1] of roughly 500 µM. The half-life in data set [2] is 2640 min.

In data set [1], `C[C@@H]1C(=O)N(C(=O)C2CC2)[C@H]2CCN(C(=O)OCc3ccccc3)[C@H]12` registered an IC50 of 9 µM. Moreover, the half-life in data set [2] is 84 min.

`CNC(=O)N1C(=O)[C@@H](C)[C@@H]2[C@@H]1CCN2C(=O)OCc1ccccc1` came in with an IC50 in data set [1] greater than 500 µM. This compound displayed a half-life in data set [2] greater than 1440 min.

Consider `C[C@@H]1C(=O)N(C(=O)C(C)(C)C)[C@H]2CCN(C(=O)OCc3ccccc3)[C@H]12`, for which the IC50 in data set [1] was greater than 500 µM. The same compound showed a half-life in data set [2] of 222 min.

The compound `C[C@@H]1[C@H](C)[C@@H]1C(=O)N1C(=O)[C@@H](C)[C@@H]2[C@@H]1CCN2C(=O)OCc1ccccc1` displayed an IC50 in data set [1] of 72 µM. For the same compound, the half-life in data set [2] was 588 min.

Take `COC(=O)N1C(=O)[C@@H](C)[C@@H]2[C@@H]1CCN2C(=O)OCc1ccccc1`: the IC50 in data set [1] is 148 µM. The half-life in data set [2] is 50 min.
